Activity calls are given as the source filed them. No cut-off for these calls is given here.
Legend:
[1] = target: Fibroblast growth factor 2 (Homo sapiens, UniProt P09038); test: Binding affinity to FGF-2 by surface plasmon resonance assay
Procedure, shortened: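 Solution-affinity SPR on heparin-coated CM4 chips. FGF-1 measured in HBS-EP (10 mM HEPES pH 7.4, 150 mM NaCl, 3.0 mM EDTA, 0.005% polysorbate 20); FGF-2 measured in HBS-EP with 300 mM NaCl. Kd is the average of at least duplicate measurements ± SD.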

HMVEC [2] = test: Antiangiogenic activity in FGF1-stimulated HMVEC cells after 72 hrs by CellTiter assay; assay type: functional, cell-based; settings: Homo sapiens
HMVEC [3] = test: Antiangiogenic activity in FGF2-stimulated HMVEC cells after 72 hrs by CellTiter assay; assay type: functional, cell-based; settings: Homo sapiens
HMVEC [4] = test: Antiangiogenic activity in VEGF-stimulated HMVEC cells after 72 hrs by CellTiter assay; assay type: functional, cell-based; settings: Homo sapiens
HUVEC [5] = test: Antiangiogenic activity in HUVEC cells assessed as inhibition of tube formation at 10 uM after 18 hrs by matrigel assay; assay type: functional; settings: Homo sapiens
Procedure, shortened: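 HUVECs (passage 4 or 5, 70–80% confluent) suspended at 4 × 10⁵/mL in EGM2 with all supplements except heparin, mixed 1:1 with compound (final 10, 50 or 100 μM) in triplicate. Plated on growth factor-reduced Matrigel for 18 h. Branching nodes joining ≥3 tubules counted manually by phase-contrast microscopy. Reported as % inhibition versus untreated cells.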

Aorta [6] = test: Antiangiogenic activity in Sprague-Dawley rat aorta assessed as inhibition of tube formation dosed daily at 10 uM measured up to 8 days by matrigel assay; assay type: functional
Procedure, shortened: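 Aortas from 6–10-week Sprague–Dawley rats were cut into 1 mm rings, bisected and embedded in Matrigel. Cultured in EBM-2 with 2% FCS and supplements except heparin, without exogenous growth factors. Compound was usually given at two concentrations within 1–50 μM from 10 mM PBS stocks, replenished every 48 h. Microvessels were scored 0–5 up to 8 days by two independent investigators.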

HUVEC [7] = test: Antiangiogenic activity in HUVEC cells assessed as inhibition of tube formation after 18 hrs by matrigel assay; assay type: functional, cell-based; settings: Homo sapiens
Procedure, shortened: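 HUVECs at passage 4–5 (70–80% confluent) resuspended at 4 × 10⁵/mL in EGM2 with all supplements except heparin. Cells mixed with compound to final 10, 50 or 100 μM and plated in triplicate on growth-factor-reduced Matrigel for 18 h. Branching nodes joining three or more tubules counted by phase-contrast microscopy; percent inhibition versus untreated cells.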

Aorta [8] = test: Antiangiogenic activity in Sprague-Dawley rat aorta assessed as inhibition of tube formation measured up to 8 days by matrigel assay; assay type: functional, tissue-based; settings: 192 h
Procedure, shortened: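 Aortas from 6–10-week Sprague–Dawley rats cut into 1 mm rings, bisected and embedded in Matrigel. Cultured in EBM-2 with 2% FCS, supplements but no heparin and no added growth factor. Compound usually given at two concentrations within 1–50 μM (10 mM PBS stock), medium renewed every 48 h. Microvessels scored 0–5 up to 8 days by two independent observers.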

Aorta [9] = test: Cytotoxicity against Sprague-Dawley rat aorta assessed as VEGF-induced microvessel formation measured 6 days post compound treatment grown on fresh medium containing VEGF; assay type: tissue-based; settings: 144 h
Procedure, shortened: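 Viability check on rat aortic ring cultures: after compound exposure, compound/medium withdrawn on day 6 or 7 and replaced with complete medium containing VEGF (typically 10 ng/mL) for up to 7 further days. Renewed microvessel sprouting taken as evidence of viable tissue.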

Rattus norvegicus = test: Elimination half life in Sprague-Dawley rat at 10 mg/kg, sc using [3H]-labeled compound administered as three bolus doses at 96 hrs interval; assay type: ADME, organism-based; set-up: dose 10 mg/kg, route subcutaneous; settings: in vivo
Plasma [10] = test: Anticoagulant activity in pooled human plasma assessed as activated partial thromboplastin time at 0.1 mg/ml; assay type: ADME, cell-free
Procedure, shortened: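 APTT of pooled normal human plasma measured with compound at 0–100 μg/mL in PBS on a ball coagulameter, using unfractionated heparin as the reference. Normal range 26–36 s; coefficient of variation 2% at 36 s and 5–7% at 90 s or above. Values are the mean of two determinations.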

Plasma [11] = test: Anticoagulant activity in pooled human plasma assessed as prolongation of the recalcification time at 0.1 mg/ml by Heptest assay; assay type: ADME, cell-free
Procedure, shortened: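 Heptest clotting time in pooled normal human plasma; normal range 13–20 s. Values are the mean of two determinations.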

[12] = target: Vascular endothelial growth factor A (Homo sapiens) (UniProt P15692); test: Binding affinity to VEGF by surface plasmon resonance assay

Chain of Fibroblast growth factor 2 (P09038 143-288 limits assumed): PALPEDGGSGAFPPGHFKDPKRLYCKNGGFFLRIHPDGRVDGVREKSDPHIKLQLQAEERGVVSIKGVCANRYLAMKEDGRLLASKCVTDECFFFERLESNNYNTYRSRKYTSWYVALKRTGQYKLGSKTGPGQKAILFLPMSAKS

With `CC(C)CCC[C@@H](C)[C@H]1CC[C@H]2[C@@H]3CC[C@H]4C[C@@H](O[C@@H]5O[C@H](COS(=O)(=O)[O-])[C@@H](O[C@H]6O[C@H](COS(=O)(=O)[O-])[C@@H](O[C@H]7O[C@H](COS(=O)(=O)[O-])[C@@H](O[C@H]8O[C@H](COS(=O)(=O)[O-])[C@@H](OS(=O)(=O)[O-])[C@H](OS(=O)(=O)[O-])[C@H]8OS(=O)(=O)[O-])[C@H](OS(=O)(=O)[O-])[C@H]7OS(=O)(=O)[O-])[C@H](OS(=O)(=O)[O-])[C@H]6OS(=O)(=O)[O-])[C@H](OS(=O)(=O)[O-])[C@H]5OS(=O)(=O)[O-])CC[C@]4(C)[C@H]3CC[C@]12C.[Na+].[Na+].[Na+].[Na+].[Na+].[Na+].[Na+].[Na+].[Na+].[Na+].[Na+].[Na+].[Na+]` the Kd [1] was 390 nM, the Activity (HMVEC [2]) was “Active” and the Activity (HMVEC [3]) was “Active”. The Activity (HMVEC [4]) was “Active”, the inhibition at 10 µM (HUVEC [5]) was greater than 80% and the “inhibition (INH)” value (Aorta [6]) was greater than 80%. The IC50 (HUVEC [7]) was 2000 nM, the IC50 (Aorta [8]) was 1100 nM and the Activity (Aorta [9]) was “Non-toxic”. The “beta t1/2” value (Rattus norvegicus) was greater than 50 h, the APTT (Plasma [10]) was 71.9 s and the Time (Plasma [11]) was 28.6 s. The Kd [12] was 28.9 nM.
